Results as given in ChEMBL document CHEMBL5325429, “Antibacterial and antibiofilm activity of permanently ionized quaternary ammonium fluoroquinolones” (Eur J Med Chem, 2023).
Structures can show the parent of a compound that is named as a salt. Activity calls are given as the source filed them. The calls are words filed in the database; no cut-off is given here.

Assays:
Pseudomonas aeruginosa [1] = test: Antibacterial activity against Pseudomonas aeruginosa ATCC 27853 assessed as bacterial growth inhibition incubated for 24 hrs by broth microdilution assay; assay type: functional
Method in brief: (§1)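 Broth microdilution per CLSI. Colonies from overnight Mueller Hinton agar were suspended in 0.9% saline, set by densitometer, and diluted in cation-adjusted MHB to 1×10^6 CFU/mL. This was mixed 1:1 with compound and incubated 24 h at 37 °C. A600 was read versus untreated control and checked visually. Screen at 50 μM; compounds with ≥80% inhibition went to MIC testing at 75–0.78 μM. […] Two independent experiments, three technical replicates each.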

Staphylococcus aureus [2] = test: Antibacterial activity against Staphylococcus aureus ATCC 29213 assessed as bacterial growth inhibition incubated for 24 hrs by broth microdilution assay; assay type: functional; method in brief: as §1
Pseudomonas aeruginosa [3] = test: Antibiofilm activity against Pseudomonas aeruginosa ATCC 15442 assessed as reduction in biofilm formation at 5 to 25 uM incubated for 18 hrs relative to control; assay type: functional; set-up: scale not given: the % may be the effect or the level left; details: dose 5-25 µM
Method in brief: (§2)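 Pre-exposure biofilm assay. Inoculum: TSA colonies grown in TSB at 37 °C, 220 rpm, to OD 0.3–0.35, then diluted 100-fold to about 10^6 CFU/mL. Culture was mixed with compound (50x DMSO stock) and shaken at 220 rpm for 18 h at 37 °C. Biofilm was read by resazurin fluorescence (ex 560/em 590) and by crystal violet A595, as % of untreated control.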

Pseudomonas aeruginosa [4] = test: Antibiofilm activity against Pseudomonas aeruginosa ATCC 15442 assessed as reduction in bacterial viability incubated for 18 hrs; assay type: functional
Method in brief: (§3)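 Biofilm viability by resazurin. 10^6 CFU/mL TSB culture was exposed to compound (50x DMSO stock) for 18 h at 37 °C with shaking at 220 rpm. Biofilm was washed once with PBS and stained with resazurin (1:20 in PBS) in the dark at 37 °C for about 1 h (P. aeruginosa) or about 30 min (S. aureus). Fluorescence ex 560/em 590 is given as % of untreated control.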

Pseudomonas aeruginosa [5] = test: Antibiofilm activity against Pseudomonas aeruginosa ATCC 15442 assessed as reduction in bacterial biomass incubated for 18 hrs by crystal violet staining based assay; assay type: functional
Method in brief: (§4)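 Pre-exposure biofilm: 10^6 CFU/mL TSB culture with compound (50x DMSO stock), 18 h at 37 °C, shaken at 220 rpm. After the resazurin read, biofilms were ethanol-fixed for 15 min, dried, and stained 5 min with 100x-diluted crystal violet. After two water washes, dye was solubilised in 96% ethanol for about 1 h and read at A595. Total biomass is expressed as % of untreated control.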

Pseudomonas aeruginosa [6] = test: Antibiofilm activity against Pseudomonas aeruginosa ATCC 15442 assessed as reduction in bacterial viability at 10 to 50 uM incubated for 18 hrs; assay type: functional; details: dose 10-50 µM; method in brief: as §3
Pseudomonas aeruginosa [7] = test: Antibiofilm activity against Pseudomonas aeruginosa ATCC 15442 assessed as reduction in bacterial biomass at 10 to 50 uM incubated for 18 hrs by crystal violet staining based assay; assay type: functional, organism-based; details: dose 10-50 µM; method in brief: as §4
Pseudomonas aeruginosa [8] = test: Antibiofilm activity against Pseudomonas aeruginosa ATCC 15442 assessed as log 10 reduction in CFU at 200 uM incubated for 18 hrs; assay type: functional
Method in brief: (§5)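 Post-exposure CFU count. Biofilms were grown 18 h at 37 °C, 220 rpm, from a 10^6 CFU/mL TSB culture. Planktonic cells were removed, then compound (50x DMSO stock) in fresh TSB was added for a further 24 h. Wells were PBS-washed, scraped into PBS, serially diluted 10-fold and spotted on agar. After 24 h incubation, spots with 3–30 colonies were counted and reported as log10 cells/mL. Two experiments on different days, two technical replicates each.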

Staphylococcus aureus [9] = test: Antibiofilm activity against Staphylococcus aureus ATCC 25923 assessed as reduction in bacterial biomass at 50 uM incubated for 18 hrs by crystal violet staining based assay relative to control; assay type: functional; set-up: scale not given: the % may be the effect or the level left; method in brief: as §4
Staphylococcus aureus [10] = test: Antibiofilm activity against Staphylococcus aureus ATCC 25923 assessed as reduction in bacterial biomass at 50 uM incubated for 18 hrs; assay type: functional, organism-based; method in brief: as §4
Staphylococcus aureus [11] = test: Antibiofilm activity against Staphylococcus aureus ATCC 25923 assessed as assessed as log 10 reduction in CFU at 200 uM incubated for 18 hrs; assay type: functional; method in brief: as §5
[12] = Cytotoxicity against mouse BALB/3T3 clone A31 cells upto 50 uM incubated for 48 hrs by celltiter glo luminescent assay; assay type: toxicity, cell-based; details: balb/3t3 clone a31, 48 h
[13] = Cytotoxicity against mouse BALB/3T3 clone A31 cells assessed as viable cells at 200 uM incubated for 48 hrs by celltiter glo luminescent assay relative to control; assay type: toxicity, cell-based; details: read-out: Activity
[14] = Cytotoxicity against mouse BALB/3T3 clone A31 cells incubated for 48 hrs by celltiter glo luminescent assay; assay type: toxicity, cell-based
[15] = Selectivity index, ratio of CC50 for cytotoxicity against mouse BALB/3T3 clone A31 cells to MIC for antibacterial activity against Pseudomonas aeruginosa ATCC 27853 assessed as bacterial growth inhibition; assay type: toxicity, cell-based; details: read-out: Selectivity Index
[16] = Selectivity index, ratio of CC50 for cytotoxicity against mouse BALB/3T3 clone A31 cells to MIC for antibacterial activity against Staphylococcus aureus ATCC 29213 assessed as bacterial growth inhibition; assay type: toxicity, cell-based; details: read-out: Selectivity Index
Staphylococcus aureus [17] = test: Antibiofilm activity against Staphylococcus aureus ATCC 25923 assessed as reduction in bacterial viability at 50 uM incubated for 18 hrs by resazurin staining based assay relative to control
Pseudomonas aeruginosa [18] = test: Antibiofilm activity against Pseudomonas aeruginosa ATCC 15442 assessed as reduction in bacterial viability at 2.5 to 320 uM incubated for 18 hrs; assay type: functional, organism-based; details: dose 2.5-320 µM; method in brief: as §3
Pseudomonas aeruginosa [19] = test: Antibiofilm activity against Pseudomonas aeruginosa ATCC 15442 assessed as reduction in bacterial biomass at 2.5 to 320 uM incubated for 18 hrs by crystal violet staining based assay; assay type: functional, organism-based; details: dose 2.5-320 µM; method in brief: as §4
Pseudomonas aeruginosa [20] = test: Antibiofilm activity against Pseudomonas aeruginosa ATCC 15442 assessed as reduction in bacterial biomass at 1 to 200 uM incubated for 18 hrs by crystal violet staining based assay; assay type: functional, organism-based; details: dose 1-200 µM; method in brief: as §4
Pseudomonas aeruginosa [21] = test: Antibiofilm activity against Pseudomonas aeruginosa ATCC 15442 assessed as reduction in bacterial viability at 200 uM incubated for 18 hrs; assay type: functional, organism-based; method in brief: as §3
Pseudomonas aeruginosa [22] = test: Antibiofilm activity against Pseudomonas aeruginosa ATCC 15442 assessed as reduction in bacterial viability at 20 to 40 uM incubated for 18 hrs relative to control; assay type: functional; details: dose 20-40 µM; method in brief: as §3
Pseudomonas aeruginosa [23] = test: Antibiofilm activity against Pseudomonas aeruginosa ATCC 15442 assessed as reduction in bacterial biomass at 40 to 80 uM incubated for 18 hrs by crystal violet staining based assay relative to control; assay type: functional; set-up: scale not given: the % may be the effect or the level left; details: dose 40-80 µM; method in brief: as §4
Staphylococcus aureus [24] = test: Antibiofilm activity against Staphylococcus aureus assessed as inhibition of biofilm formation at 2.5 to 5 uM incubated for 18 hrs relative to control; set-up: scale not given: the % may be the effect or the level left; details: dose 2.5-5 µM
Pseudomonas aeruginosa [25] = test: Antibiofilm activity against Pseudomonas aeruginosa ATCC 15442 assessed as reduction in biofilm formation at 25 uM incubated for 18 hrs; assay type: functional, organism-based; method in brief: as §2
Pseudomonas aeruginosa [26] = test: Antibiofilm activity against Pseudomonas aeruginosa ATCC 15442 assessed as reduction in biofilm formation at 100 uM incubated for 18 hrs relative to control; assay type: functional; set-up: scale not given: the % may be the effect or the level left; method in brief: as §2
Pseudomonas aeruginosa [27] = test: Antibiofilm activity against Pseudomonas aeruginosa ATCC 15442 assessed as reduction in bacterial viability at 50 uM incubated for 18 hrs; assay type: functional, organism-based; method in brief: as §3

For `C[N+]1(C)CCN(c2cc3c(cc2F)c(=O)c(C(=O)O)cn3C2CC2)CC1.[I-]`, the MIC (Pseudomonas aeruginosa [1]) was 6.25 µM, the MIC (Staphylococcus aureus [2]) was 6.25 µM and the Activity (Pseudomonas aeruginosa [3]) was >90%. For the same compound, the MBIC (Pseudomonas aeruginosa [4]) was 25 µM, the MBIC (Pseudomonas aeruginosa [5]) was 50 µM and the Activity (Pseudomonas aeruginosa [6]) was 50%. For the same compound, the Activity (Pseudomonas aeruginosa [7]) was “inactive”, the Activity (Pseudomonas aeruginosa [8]) was 2 log10CFU and the Activity (Staphylococcus aureus [9]) was 100%. The Activity (Staphylococcus aureus [10]) was “inactive”, the Activity (Staphylococcus aureus [11]) was 2 log10CFU and the Activity [12] was “Non-Toxic”. The viability at 48 h, 200 µM [13] was 108%, the CC50 at 48 h [14] was > 200 µM and the selectivity ratio [15] was > 32. For the same compound, the selectivity ratio [16] was > 32 and the Activity (Staphylococcus aureus [17]) was 60%.
In the case of `CCn1cc(C(=O)O)c(=O)c2cc(F)c(N3CC[N+](C)(C)CC3)nc21`, the MIC (Pseudomonas aeruginosa [1]) is reported as > 50 µM and the MIC (Staphylococcus aureus [2]) is reported as 50 µM.
With `O=C(O)c1cn(C2CC2)c2cc(N3CCNCC3)c(F)cc2c1=O` [CIPROFLOXACIN HYDROCHLORIDE] the MIC (Pseudomonas aeruginosa [1]) was 2.72 µM, the MIC (Staphylococcus aureus [2]) was 1.36 µM and the Activity (Pseudomonas aeruginosa [18]) was “Active”. For the same compound, the Activity (Pseudomonas aeruginosa [19]) was “Active”, the Activity (Pseudomonas aeruginosa [20]) was “inactive” and the Activity (Pseudomonas aeruginosa [21]) was “Active”.
With `CCn1cc(C(=O)O)c(=O)c2cnc(N3CC[N+](C)(C)CC3)nc21` the MIC (Pseudomonas aeruginosa [1]) was > 50 µM and the MIC (Staphylococcus aureus [2]) was > 50 µM.
Compound `CCn1cc(C(=O)O)c(=O)c2cc(F)c(N3CC[N+](C)(C)C(C)C3)c(F)c21` (stereo unspecified) has an MIC (Pseudomonas aeruginosa [1]) of 75 µM and an MIC (Staphylococcus aureus [2]) of 25 µM.
For `CCn1cc(C(=O)O)c(=O)c2cc(F)c(N3CC[N+]4(CC3)CN3C(=N4)C(C(=O)O)=Cc4ccccc43)nc21.[I-]`, the Activity (Pseudomonas aeruginosa [22]) was >90%, the Activity (Pseudomonas aeruginosa [23]) was >90% and the Activity (Staphylococcus aureus [24]) was >90%.
In the case of `O=C(O)C1=Cc2ccccc2N2C[N+]3(CCN(c4cc5c(cc4F)c(=O)c(C(=O)O)cn5C4CC4)CC3)N=C12.[I-]`, the Activity (Pseudomonas aeruginosa [22]) is reported as >90%, the Activity (Pseudomonas aeruginosa [23]) is reported as >90% and the Activity (Staphylococcus aureus [24]) is reported as >90%.
With `CCn1cc(C(=O)O)c(=O)c2cc(F)c(N3CC[N+]4(CN5C(=N4)C(C(=O)O)=Cc4ccccc45)C(C)C3)c(F)c21.[I-]` (stereo unspecified) the Activity (Staphylococcus aureus [24]) was >90%.
With `C[N+]1(C)CCCN(c2cc3c(cc2F)c(=O)c(C(=O)O)cn3C2CC2)CC1.[I-]` the MIC (Pseudomonas aeruginosa [1]) was 6.25 µM, the MIC (Staphylococcus aureus [2]) was 6.25 µM and the Activity (Pseudomonas aeruginosa [22]) was >90%. The Activity (Pseudomonas aeruginosa [23]) was >90%, the Activity (Pseudomonas aeruginosa [3]) was >90% and the MBIC (Pseudomonas aeruginosa [4]) was 25 µM. The MBIC (Pseudomonas aeruginosa [5]) was 50 µM, the Activity (Pseudomonas aeruginosa [6]) was 50% and the Activity (Pseudomonas aeruginosa [7]) was “inactive”. The Activity (Pseudomonas aeruginosa [8]) was 2 log10CFU, the Activity (Staphylococcus aureus [9]) was 100% and the Activity (Staphylococcus aureus [10]) was “inactive”. For the same compound, the Activity (Staphylococcus aureus [11]) was 2 log10CFU, the Activity [12] was “Non-Toxic” and the viability at 48 h, 200 µM [13] was 81.7%. For the same compound, the CC50 at 48 h [14] was > 200 µM, the selectivity ratio [15] was > 32 and the selectivity ratio [16] was > 32. The Activity (Staphylococcus aureus [24]) was >90% and the Activity (Staphylococcus aureus [17]) was 60%.
For `O=C(O)C1=Cc2ccccc2N2C[N+]3(CCCN(c4cc5c(cc4F)c(=O)c(C(=O)O)cn5C4CC4)CC3)N=C12.[Cl-]` (stereo unspecified), the MIC (Pseudomonas aeruginosa [1]) was 25 µM, the MIC (Staphylococcus aureus [2]) was 25 µM and the Activity (Pseudomonas aeruginosa [25]) was “Active”. The Activity (Pseudomonas aeruginosa [26]) was 80%, the Activity (Pseudomonas aeruginosa [6]) was 50% and the Activity (Pseudomonas aeruginosa [7]) was “inactive”. The Activity (Pseudomonas aeruginosa [8]) was 2 log10CFU, the Activity (Pseudomonas aeruginosa [27]) was “Active” and the Activity [12] was “Non-Toxic”. It also gave a viability at 48 h, 200 µM [13] of 1.55%, a CC50 at 48 h [14] of 160 µM and a selectivity ratio [15] of 6.4. The selectivity ratio [16] was 6.4.
With `CCn1cc(C(=O)O)c(=O)c2cc(F)c(N3CC[N+](C)(C)CC3)cc21` the MIC (Pseudomonas aeruginosa [1]) was > 50 µM and the MIC (Staphylococcus aureus [2]) was 25 µM.
